In brackets after ≈: the same amount, converted by molar mass.
Key:
[1] = system: Staphylococcus aureus; assay: Antibacterial activity against Staphylococcus aureus ATCC 25923 at 200 ug/ml after 24 hrs by disc-diffusion method; format: functional; conditions: ATCC 25923, 24 h, read-out: IZ
[2] = system: Escherichia coli; assay: Antibacterial activity against Escherichia coli ATCC 25922 at 200 ug/ml after 24 hrs by disc-diffusion method; format: functional; conditions: ATCC 25922, 24 h, read-out: IZ
[3] = system: Bacillus subtilis; assay: Antibacterial activity against Bacillus subtilis ATCC 6633 at 200 ug/ml after 24 hrs by disc-diffusion method; format: functional; conditions: ATCC 6633, 24 h, read-out: IZ
[4] = system: Aspergillus niger; assay: Antifungal activity against Aspergillus niger at 200 ug/ml after 48 hrs by agar diffusion method; format: functional; conditions: read-out: IZ
Outline: (§1)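 Agar well diffusion on Sabouraud agar (peptone 1 g, D-glucose 4 g, agar 2 g per 100 ml water, pH 5.7). Plates were lawned with a saline suspension of spores, excess was decanted, and plates were dried 1 h at 37 °C. Compounds in DMSO went into punched wells, and inhibition zones were measured against controls, with voriconazole as standard.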

[5] = system: Pseudomonas aeruginosa; assay: Antibacterial activity against Pseudomonas aeruginosa ATCC 27853 after 18 to 24 hrs; format: functional
[6] = system: Aspergillus niger; assay: Antifungal activity against Aspergillus niger at 100 ug/ml after 3 to 4 days by agar diffusion method; conditions: read-out: IZ
[7] = system: Candida albicans; assay: Antifungal activity against Candida albicans at 200 ug/ml after 48 hrs by agar diffusion method; format: functional; conditions: read-out: IZ; outline: as §1
[8] = system: Bacillus subtilis; assay: Antibacterial activity against Bacillus subtilis ATCC 6633 after 24 hrs by broth dilution technique; format: functional; conditions: ATCC 6633, 24 h
Outline: (§2)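 MIC by broth dilution: nutrient broth containing logarithmic two-fold serial dilutions of compound was inoculated with about 5 × 10⁵ c.f.u. of actively dividing bacteria.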

[9] = system: Candida albicans; assay: Antifungal activity against Candida albicans at 100 ug/ml after 48 hrs by agar diffusion method; format: functional; conditions: read-out: IZ; outline: as §1
[10] = system: Candida albicans; assay: Antifungal activity against Candida albicans after 48 hrs; format: functional
[11] = system: Aspergillus niger; assay: Antifungal activity against Aspergillus niger after 48 hrs; format: functional
[12] = system: Escherichia coli; assay: Antibacterial activity against Escherichia coli ATCC 25922 after 24 hrs by broth dilution technique; format: functional; conditions: ATCC 25922, 24 h; outline: as §2
[13] = system: Escherichia coli; assay: Antibacterial activity against Escherichia coli ATCC 25922 after 18 to 24 hrs; format: functional
[14] = system: Pseudomonas aeruginosa; assay: Antibacterial activity against Pseudomonas aeruginosa ATCC 27853 after 24 hrs by broth dilution technique; format: functional; conditions: ATCC 27853, 24 h; outline: as §2
[15] = system: Pseudomonas aeruginosa; assay: Antibacterial activity against Pseudomonas aeruginosa ATCC 27853 at 200 ug/ml after 24 hrs by disc-diffusion method; format: functional; conditions: ATCC 27853, 24 h, read-out: IZ
[16] = system: Staphylococcus aureus; assay: Antibacterial activity against Staphylococcus aureus ATCC 25923 after 24 hrs by broth dilution technique; format: functional; conditions: ATCC 25923, 24 h; outline: as §2
[17] = system: Escherichia coli; assay: Antibacterial activity against Escherichia coli ATCC 25922 at 100 ug/ml after 24 hrs by disc-diffusion method; format: functional; conditions: ATCC 25922, 24 h, read-out: IZ
[18] = system: Staphylococcus aureus; assay: Antibacterial activity against Staphylococcus aureus ATCC 25923 at 100 ug/ml after 24 hrs by disc-diffusion method; format: functional; conditions: ATCC 25923, 24 h, read-out: IZ
[19] = system: Pseudomonas aeruginosa; assay: Antibacterial activity against Pseudomonas aeruginosa ATCC 27853 at 100 ug/ml after 24 hrs by disc-diffusion method; format: functional; conditions: ATCC 27853, 24 h, read-out: IZ
[20] = system: Bacillus subtilis; assay: Antibacterial activity against Bacillus subtilis ATCC 6633 at 100 ug/ml after 24 hrs by disc-diffusion method; format: functional; conditions: ATCC 6633, 24 h, read-out: IZ
[21] = system: Staphylococcus aureus; assay: Antibacterial activity against Staphylococcus aureus ATCC 25923 after 18 to 24 hrs; format: functional
[22] = system: Bacillus subtilis; assay: Antibacterial activity against Bacillus subtilis ATCC 6633 after 18 to 24 hrs; format: functional

Row | MIC [8] [µg/mL] | MIC [10] [µg/mL] | MIC [11] [µg/mL] | MIC [12] [µg/mL] | MIC [14] [µg/mL] | MIC [16] [µg/mL] | SMILES | zone of inhibition at 200 µg/mL [1] [mm] | zone of inhibition at 200 µg/mL [2] [mm] | zone of inhibition at 200 µg/mL [3] [mm] | zone of inhibition at 200 µg/mL [4] [mm] | MBC [5] [µg/mL] | zone of inhibition at 100 µg/mL [6] [mm] | zone of inhibition at 200 µg/mL [7] [mm] | zone of inhibition at 100 µg/mL [9] [mm] | MFC [10] [µg/mL] | MFC [11] [µg/mL] | MBC [13] [µg/mL] | zone of inhibition at 200 µg/mL [15] [mm] | zone of inhibition at 100 µg/mL [17] [mm] | zone of inhibition at 100 µg/mL [18] [mm] | other results
1 | 12.5 (≈ 26.5 µM) | 12.5 (≈ 26.5 µM) | 6 (≈ 12.7 µM) | 25 (≈ 52.9 µM) | 25 (≈ 52.9 µM) | 12.5 (≈ 26.5 µM) | COc1ccc(C(=O)/C=C/c2ccc(OCc3nnc(COc4ccccc4)o3)c(OC)c2)cc1 | 19 | 22 | 16 | 19 | 12.5 (≈ 26.5 µM) | 16 | 14 | 11 | 25 (≈ 52.9 µM) | 12.5 (≈ 26.5 µM) | 12.5 (≈ 26.5 µM) | 28 | 21 | 17 | zone of inhibition at 100 µg/mL [19]: 26 mm; zone of inhibition at 100 µg/mL [20]: 13 mm; MBC [21]: 25 µg/mL (≈ 52.9 µM); MBC [22]: 12.5 µg/mL (≈ 26.5 µM)
2 | 12.5 (≈ 27.3 µM) | 12.5 (≈ 27.3 µM) | 6 (≈ 13.1 µM) | 6 (≈ 13.1 µM) | 12.5 (≈ 27.3 µM) | 6 (≈ 13.1 µM) | COc1cc(/C=C/C(=O)c2ccc(O)cc2)ccc1OCc1nnc(COc2ccccc2)o1 | 18 | 22 | 16 | 24 | 25 (≈ 54.5 µM) | 22 | 19 | 17 | 25 (≈ 54.5 µM) | 12.5 (≈ 27.3 µM) | 12.5 (≈ 27.3 µM) | 27 | 20 | 17 | zone of inhibition at 100 µg/mL [19]: 25 mm; zone of inhibition at 100 µg/mL [20]: 14 mm; MBC [21]: 12.5 µg/mL (≈ 27.3 µM); MBC [22]: 25 µg/mL (≈ 54.5 µM)

Second part, the compound before the results:

Row | SMILES | MIC [8] [µg/mL] | MIC [10] [µg/mL] | MIC [11] [µg/mL] | MIC [12] [µg/mL] | MIC [14] [µg/mL] | MIC [16] [µg/mL] | zone of inhibition at 200 µg/mL [1] [mm] | zone of inhibition at 200 µg/mL [2] [mm] | zone of inhibition at 200 µg/mL [3] [mm] | zone of inhibition at 200 µg/mL [4] [mm] | MBC [5] [µg/mL] | zone of inhibition at 100 µg/mL [6] [mm] | zone of inhibition at 200 µg/mL [7] [mm] | zone of inhibition at 100 µg/mL [9] [mm] | MFC [10] [µg/mL] | MFC [11] [µg/mL] | MBC [13] [µg/mL] | zone of inhibition at 200 µg/mL [15] [mm] | zone of inhibition at 100 µg/mL [17] [mm] | zone of inhibition at 100 µg/mL [18] [mm] | other results
3 | COc1ccc(C(=O)/C=C/c2ccc(OCc3nnc(-c4ccccc4)o3)c(OC)c2)cc1 | 6 (≈ 13.6 µM) | 6 (≈ 13.6 µM) | 12.5 (≈ 28.3 µM) | 12.5 (≈ 28.3 µM) | 12.5 (≈ 28.3 µM) | 12.5 (≈ 28.3 µM) | 18 | 21 | 14 | 24 | 50 (≈ 113 µM) | 23 | 17 | 15 | 25 (≈ 56.5 µM) | 25 (≈ 56.5 µM) | 25 (≈ 56.5 µM) | 26 | 19 | 16 | zone of inhibition at 100 µg/mL [19]: 25 mm; zone of inhibition at 100 µg/mL [20]: 12 mm; MBC [21]: 25 µg/mL (≈ 56.5 µM); MBC [22]: 12.5 µg/mL (≈ 28.3 µM)
4 | COc1ccc(C(=O)/C=C/c2ccc(OCc3nnc(-c4ccc(C)cc4)o3)c(OC)c2)cc1 | 12.5 (≈ 27.4 µM) | 12.5 (≈ 27.4 µM) | 12.5 (≈ 27.4 µM) | 6 (≈ 13.1 µM) | 12.5 (≈ 27.4 µM) | 12.5 (≈ 27.4 µM) | 17 | 21 | 14 | 23 | 25 (≈ 54.8 µM) | 20 | 18 | 16 | 25 (≈ 54.8 µM) | 25 (≈ 54.8 µM) | 25 (≈ 54.8 µM) | 24 | 19 | 15 | zone of inhibition at 100 µg/mL [19]: 23 mm; zone of inhibition at 100 µg/mL [20]: 12 mm; MBC [21]: 25 µg/mL (≈ 54.8 µM); MBC [22]: 25 µg/mL (≈ 54.8 µM)
5 | COc1ccc(C(=O)/C=C/c2ccc(OCc3nnc(-c4ccccc4O)o3)c(OC)c2)cc1 | 6 (≈ 13.1 µM) | 6 (≈ 13.1 µM) | 6 (≈ 13.1 µM) | 6 (≈ 13.1 µM) | 12.5 (≈ 27.3 µM) | 6 (≈ 13.1 µM) | 23 | 26 | 20 | 26 | 25 (≈ 54.5 µM) | 25 | 21 | 19 | 12.5 (≈ 27.3 µM) | 12.5 (≈ 27.3 µM) | 12.5 (≈ 27.3 µM) | 32 | 25 | 21 | zone of inhibition at 100 µg/mL [19]: 30 mm; zone of inhibition at 100 µg/mL [20]: 18 mm; MBC [21]: 6 µg/mL (≈ 13.1 µM); MBC [22]: 12.5 µg/mL (≈ 27.3 µM)
6 | COc1cc(/C=C/C(=O)c2ccc(O)cc2)ccc1OCc1nnc(-c2ccccc2)o1 | 12.5 (≈ 29.2 µM) | 12.5 (≈ 29.2 µM) | 25 (≈ 58.4 µM) | 12.5 (≈ 29.2 µM) | 25 (≈ 58.4 µM) | 25 (≈ 58.4 µM) | 18 | 23 | 15 | 24 | 50 (≈ 117 µM) | 22 | 18 | 16 | 25 (≈ 58.4 µM) | 50 (≈ 117 µM) | 50 (≈ 117 µM) | 27 | 21 | 17 | zone of inhibition at 100 µg/mL [19]: 25 mm; zone of inhibition at 100 µg/mL [20]: 13 mm; MBC [21]: 50 µg/mL (≈ 117 µM); MBC [22]: 25 µg/mL (≈ 58.4 µM)
7 | COc1cc(/C=C/C(=O)c2ccc(O)cc2)ccc1OCc1nnc(-c2ccccc2O)o1 | 6 (≈ 13.5 µM) | 6 (≈ 13.5 µM) | 6 (≈ 13.5 µM) | 12.5 (≈ 28.1 µM) | 6 (≈ 13.5 µM) | 6 (≈ 13.5 µM) | 20 | 24 | 18 | 29 | 12.5 (≈ 28.1 µM) | 27 | 24 | 21 | 12.5 (≈ 28.1 µM) | 12.5 (≈ 28.1 µM) | 25 (≈ 56.3 µM) | 28 | 23 | 19 | zone of inhibition at 100 µg/mL [19]: 27 mm; zone of inhibition at 100 µg/mL [20]: 16 mm; MBC [21]: 12.5 µg/mL (≈ 28.1 µM); MBC [22]: 12.5 µg/mL (≈ 28.1 µM)

— ChEMBL document CHEMBL1629517, “Molecular properties prediction, synthesis and antimicrobial activity of some newer oxadiazole derivatives” (2010)
